NPY-Y2 PAM-ag: potentiators or agonists of human neuropeptide Y receptor Y2 | P49146 | cells expressing NPY-Y2, potentiator/agonist read-out | activation, % at 3.6 µM | 0.45% of 220,000 active | AID 1359; in the data active = activation above about 27%;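 note: cells stimulated with NPY near EC25 plus isoproterenol at EC100; 0% = vehicle plus submaximal agonist and 100% = vehicle plus saturating agonist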
Target sequence (P49146 whole entry, looked up): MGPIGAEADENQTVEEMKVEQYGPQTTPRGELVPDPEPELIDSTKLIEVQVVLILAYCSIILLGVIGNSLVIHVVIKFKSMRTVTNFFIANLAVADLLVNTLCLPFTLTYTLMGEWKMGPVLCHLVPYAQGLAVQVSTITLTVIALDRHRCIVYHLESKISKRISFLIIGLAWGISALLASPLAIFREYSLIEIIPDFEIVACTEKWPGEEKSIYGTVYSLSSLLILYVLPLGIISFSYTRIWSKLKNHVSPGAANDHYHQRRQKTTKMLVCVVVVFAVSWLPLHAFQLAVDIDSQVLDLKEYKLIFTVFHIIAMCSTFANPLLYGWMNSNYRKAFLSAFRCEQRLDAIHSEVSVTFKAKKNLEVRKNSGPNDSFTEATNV
NPY-Y2 antag: NPY-Y2 (human) receptor antagonism; P49146; NPY-Y2 expressing cells, antagonist mode; inhibition, % at 2.7 µM; 0.99% of 140,000 active; in the data active = inhibition above about 17%;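 note: 0% = vehicle with agonist challenge and 100% = reference antagonist with challenge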
m-calpain inh: calpain II (pig) inhibition. 0.37% of 220,000 active. purified calpain II, fluorogenic peptide substrate, 30 min. inhibition, % at 16 µM. AID 1236;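 active = inhibition above about 50%, limit read from the data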
NPY1 pot ag: human NPY-Y1 potentiation or agonism, primary screen; NPY-Y1 expressing cells, potentiator/agonist activation; activation, % at 3.6 µM; 0.37% of 220,000 active; AID 1304; in the data active = activation above about 33%, passing the limit was not always enough;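 note: cells stimulated with NPY at EC10 then isoproterenol at EC100; 0% = low agonist plus stimulus and 100% = saturating agonist plus stimulus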
Tb hexokinase: blocks Trypanosoma brucei hexokinase 1 activity | recombinant TbHK1, G6PDH-coupled NADH A340 | inhibition, % at 10 µM | 0.11% of 220,000 active | AID 1430;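 active = inhibition of 50% or more in the single-dose primary screen; inactive = inhibition below 50%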
NPY Y1 blocker: blocks the human neuropeptide Y Y1 receptor | P25929 | HEK293-CNG Y1 cells, membrane potential fluorescence; NPY at EC95, then isoproterenol | inhibition, % at 3.6 µM | 1% of 200,000 active;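 active = inhibition above the campaign mean inhibition of all tested compounds plus 3 SD, cut at about 20% in these data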;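 note: 0% = DMSO wells given NPY plus isoproterenol and 100% = isoproterenol alone without NPY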
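Material: HEK293 Y1/CNG channel cell line; also added: NPY (25 nM), isoproterenol (1 µM), Ro 20-1724 (25 µM); doses: one concentration, 3.6 µM, in 0.4% DMSO; schedule: compound incubation 1 h at room temperature, readout 45 min post-stimulation; technique: membrane potential fluorescence; measure: fluorescence ratio normalized to % inhibition between controls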
NPY-Y2 confirm: confirmation of human NPY-Y2 receptor potentiators or agonists. shares compounds with NPY-Y2 PAM-ag. cell-based NPY-Y2 potentiator/agonist assay. activation, % at 3.6 µM. 20% of 450 active. AID 1539; in the data active = activation above about 33%
NPY-Y1 counter: counter-screen for NPY-Y2 potentiators or agonists: NPY-Y1 potentiators or agonists; shares compounds with NPY-Y2 PAM-ag; Y1 HEK293-CNG cells, membrane potential fluorescence; activation, % at 3.6 µM; 20% of 450 active; in the data active = activation above about 45%;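 note: cells stimulated with submaximal NPY then isoproterenol with phosphodiesterase inhibitor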
NPY-Y1 ag 2: human NPY-Y1 agonism as NPY-Y2 potentiator counter-screen; activation, % at 3.6 µM; shares compounds with NPY-Y2 PAM-ag; HEK293 Y1-CNGC, membrane potential fluorescence; AID 1702; 37% of 450 active;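 active = activation above the mean of DMSO-only control wells plus 3 SD, cut at about 18% in these data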;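 note: cells stimulated with 1 µM isoproterenol plus the PDE inhibitor Ro 20-1724; 0% = isoproterenol with DMSO and no NPY and 100% = 40 nM NPY; Y1 agonists lower the membrane potential dye signal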
CNGC inh: cyclic nucleotide gated channel inhibition as counter-screen; shares compounds with NPY-Y2 PAM-ag; HEK293-CNG parental, isoproterenol cAMP, membrane potential fluorescence; inhibition, % at 3.6 µM; 32% of 450 active;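 active = inhibition above the control-well mean plus 3 SD of those wells, cut at about 22% in these data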;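 note: 0% = DMSO with isoproterenol and 100% = DMSO without isoproterenol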
NPY-Y2 ag 2: NPY-Y2 agonism, counter-screen for Y2 potentiators. shares compounds with NPY-Y2 PAM-ag. HEK293 Y2/CNGC cells, membrane potential fluorescence, agonist mode. 56% of 450 active. activation, % at 3.6 µM;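 active = activation above the mean of solvent-only control wells plus 3 SD, cut at about 10% in these data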;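 note: cells stimulated by isoproterenol with no NPY added so direct agonism is tested; 0% = DMSO with isoproterenol alone and 100% = NPY at EC100 plus isoproterenol; agonism lowers probe fluorescence through less cAMP and CNG channel opening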
* = called active by the depositor; i = inactive; . = no result given. This is a sample that favours compounds with a hit; in the whole collection about 2.3% have one here.

SMILES	NPY-Y2 PAM-ag	NPY-Y2 antag	m-calpain inh	NPY1 pot ag	Tb hexokinase	NPY Y1 blocker	NPY-Y2 confirm	NPY-Y1 counter	NPY-Y1 ag 2	CNGC inh	NPY-Y2 ag 2
CC(=O)c1c(C)nc2ccc(Br)cc2c1C(=O)O	-18	5	17	-10	-7	8	.	.	.	.	.
Oc1c(C2=NCCNC(C(F)(F)F)=C2)ccc2ccccc12	31*	.	7	35	-16	-12	36*	50*	38*	32*	42*
CC(C)Nc1ccc(Cl)cc1[N+](=O)[O-]	-33	.	5	7	-11	.	.	.	.	.	.
Oc1ccc(O)c(Cc2nc3ccccc3s2)c1	29*	.	6	27	4	-2	6	12	8	11	5
Cn1ccnc1SCC(=O)c1cc2ccccc2o1	4	3	19	-12	-10	0	.	.	.	.	.
CN1CCC(OC(c2ccccc2)c2ccccc2)CC1	-9	2	4	-15	2	-1	.	.	.	.	.
COc1cc(CCCN2C(=O)C(=O)NC[C@@H]2C(C)O)cc(OC)c1OC (some centres not stated)	.	.	-3	.	6	.	.	.	.	.	.
O=Nc1c(O)n(Cc2c(Cl)cccc2Cl)c2ccccc12	34*	6	-1	24	-2	-4	8	2	14	-16	5
CCN(CC)CCCN(C(=O)c1ccco1)c1nc(-c2ccc(C)cc2)cs1	25*	.	-25	17	4	11	64*	65*	45*	58*	62*
CC(=O)c1c(C)[nH]c(C(=O)OCc2ccccc2F)c1C	29*	.	3	9	-2	-2	13	17	16	27*	25*
N/C(=N\OC(=O)c1ccc(OCC(F)(F)F)nc1)c1ccc(Cl)cc1	82*	.	-11	-36	-15	.	-11	-5	-16	-11	9
O=C(c1ccco1)N1CCN(C(=O)c2sccc2-c2ccccc2)CC1	27*	9	-6	4	7	4	-3	-8	-15	-13	-18
O=C(O)CC1(CC(=O)Nc2ccccc2N2CCOCC2)CCCC1	59*	.	-5	24	-8	.	-4	-8	-4	-5	-5
Cc1cccc2c1CC(C)(C)N=C2C1=C(O)CC(C)(C)CC1=O	76*	1	8	17	-9	-1	-5	-3	-11	-2	-14
O=C(NCc1ccccc1Cl)NCc1ccccc1Cl	99*	.	7	12	-11	.	-6	-7	-17	-4	5
COc1ccc(Nc2nc3ccc(OC)cc3s2)cc1	6	.	-13	24	2	-5	.	.	.	.	.
COCCc1ccc(OCC(O)CNC(C)C)cc1 (configuration not stated)	65*	0	9	57	-7	-7	38*	39	34*	8	28*
N#C/C(=N\Nc1ccc(Cl)cc1)C(N)=S	54*	.	-14	38	-20	.	2	-5	-9	-6	3
CCC(C)(C(=O)NC1CCCC1)N(C(=O)c1ccccn1)c1ccccc1 (configuration not stated)	6	7	9	-3	2	6	.	.	.	.	.
CC(C)C(C)NC(=O)CN1C(=O)NC2(CCCc3ccccc32)C1=O (configuration not stated)	3	.	39	4	-3	1	.	.	.	.	.
CCOCC(=O)Nc1cc(Cl)c(OC)cc1OC	-10	.	17	-5	5	2	.	.	.	.	.
COc1cccc(N2CCN(c3ncnc4c3[nH]c3ccc(F)cc34)CC2C)c1 (configuration not stated)	39*	8	-21	-25	-5	57*	-4	-27	-40	-41	8
Cc1nc(Cl)c2c(n1)N(CC(N)=O)C(=O)CO2	11	3	-4	14	1	-5	.	.	.	.	.
NNC(=O)C(Cc1ccccc1)NC(=O)OCc1ccccc1 (configuration not stated)	-4	.	34	1	4	6	.	.	.	.	.
Cc1cc(Nc2ccccc2)nc(-c2ccccc2O)n1	34*	-5	-3	1	1	-6	37*	43	29*	27*	37*
SMILES	NPY-Y2 PAM-ag	NPY-Y2 antag	m-calpain inh	NPY1 pot ag	Tb hexokinase	NPY Y1 blocker	NPY-Y2 confirm	NPY-Y1 counter	NPY-Y1 ag 2	CNGC inh	NPY-Y2 ag 2
CCn1[nH]c(=O)c(=Nc2c(C)n(C)n(-c3ccccc3)c2=O)cc1-c1ccc(Cl)cc1	41*	1	-11	53	-2	-7	38*	60*	43*	53*	30*
Cc1ccc2[nH]c(C)c(/C=N/Nc3nc4ccccc4s3)c2c1	38*	-5	4	30	-11	-12	42*	53*	31*	38*	39*
CC(C)CN1C(=O)c2ccc(C(=O)Nc3c[nH]c(=O)[nH]c3=O)cc2C1=O	-15	.	-35	5	-7	-2	.	.	.	.	.
CSc1ncccc1C(=O)OCC(=O)NCc1ccc2c(c1)OCO2	-21	.	-3	-6	0	13	.	.	.	.	.
CC(Oc1cc(Cl)ccc1Cl)C(=O)N/N=C\c1ccnn1C (configuration not stated)	27*	2	20	-1	2	-3	-3	-5	-2	-4	6
COc1ccc(-c2ccc(CO)o2)cc1N	-7	.	-64	18	0	4	.	.	.	.	.
COc1cc(COCC(O)CN2CCN(CCN3C(=O)c4cccc5cccc(c45)C3=O)CC2)cc(OC)c1OC (configuration not stated)	7	1	-4	-2	-82	-6	.	.	.	.	.
Fc1ccc(Nc2c(-c3ccco3)nc3ccccn23)cc1	32*	6	i	-1	23	7	30	31	18*	17	22*
COc1ccc(CCNC(=O)CSc2nc3[nH]ncc3c(=O)n2-c2ccc(C)c(Cl)c2)cc1OC	1	.	31	13	2	-6	.	.	.	.	.
CCN(CC)S(=O)(=O)c1ccc2[nH]cc(C(=O)NCCCN3CCCCC3)c(=O)c2c1	-2	2	-44	-7	-6	-4	.	.	.	.	.
COC(=O)COc1ccc(S(=O)(=O)N2CCN(c3ccccc3F)CC2)cc1	36*	1	17	21	6	-6	35*	42	34*	25*	26*
CCOC(=O)C(=CNc1ccc(NC2=NCC(C)S2)cc1)C(=O)OCC (configuration not stated)	47*	2	28	25	-41	-2	11	29	15	-1	10

Source: PubChem BioAssay (several laboratories)
